# Reference: ChEMBL document CHEMBL1123186, “Enzymatic phosphorylation of the antiherpetic agent 9-[(2,3-dihydroxy-1-propoxy)methyl]guanine” (1986)
# Assays:
# Type in all cases: functional
# MRC5 [1] = assay: Compound was tested for 50% inhibition of HSV-1 induced cytopathic effect in MRC-5 cells; Not active; conditions: Homo sapiens, read-out: ED50 (the source's name)
# Human alphaherpesvirus 1 [2] = assay: Phosphorylation by HSV-1 thymidine kinase
# Procedure, shortened: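 Affinity-purified HSV1 TK (1 unit) from infected HeLa cells, 37 °C for 1 h, with 40 µg nucleoside in 50% Me2SO. Buffer: 50 mM Tris pH 7.5, 5 mM MgCl2, 5 mM ATP, 2 mM DTT, 2.5 mM NaF, 15 mM phosphocreatine, creatine kinase and BSA. Nucleoside and phosphates separated by anion-exchange HPLC (KH2PO4 gradient, pH 3.0) and quantified from peak areas.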
# MRC5 [3] = assay: Compound was tested for 50% inhibition of HSV-1 induced cytopathic effect in MRC-5 cells; 3-6; conditions: Homo sapiens, read-out: ED50 (the source's name)
# Human alphaherpesvirus 1 [4] = assay: Compound was tested for the inhibition of HSV-1 polymerase; design: concentration or dose not given beside the values
# Procedure, shortened: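 Analog first phosphorylated 3 h at 37 °C with HSV1 TK, GMP kinase, creatine kinase/phosphocreatine, 5 mM ATP and HSV1-infected HeLa crude extract; 20 µL aliquots added to 100 µL polymerase mix with 50 mM Tris pH 8, 5 mM MgCl2, activated salmon sperm DNA, 0.05 mM each dNTP ([3H]dTTP), 0.1 M (NH4)2SO4, and infected-HeLa extract or purified HSV1 polymerase; 1 h 37 °C; TCA-precipitable counts.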
# [5] = target: T1, DNA polymerase alpha catalytic subunit (Homo sapiens) (UniProt P09884); assay: Compound was tested for the inhibition of HeLa DNA polymerase; conditions: concentration not given here
# T1 sequence (whole entry): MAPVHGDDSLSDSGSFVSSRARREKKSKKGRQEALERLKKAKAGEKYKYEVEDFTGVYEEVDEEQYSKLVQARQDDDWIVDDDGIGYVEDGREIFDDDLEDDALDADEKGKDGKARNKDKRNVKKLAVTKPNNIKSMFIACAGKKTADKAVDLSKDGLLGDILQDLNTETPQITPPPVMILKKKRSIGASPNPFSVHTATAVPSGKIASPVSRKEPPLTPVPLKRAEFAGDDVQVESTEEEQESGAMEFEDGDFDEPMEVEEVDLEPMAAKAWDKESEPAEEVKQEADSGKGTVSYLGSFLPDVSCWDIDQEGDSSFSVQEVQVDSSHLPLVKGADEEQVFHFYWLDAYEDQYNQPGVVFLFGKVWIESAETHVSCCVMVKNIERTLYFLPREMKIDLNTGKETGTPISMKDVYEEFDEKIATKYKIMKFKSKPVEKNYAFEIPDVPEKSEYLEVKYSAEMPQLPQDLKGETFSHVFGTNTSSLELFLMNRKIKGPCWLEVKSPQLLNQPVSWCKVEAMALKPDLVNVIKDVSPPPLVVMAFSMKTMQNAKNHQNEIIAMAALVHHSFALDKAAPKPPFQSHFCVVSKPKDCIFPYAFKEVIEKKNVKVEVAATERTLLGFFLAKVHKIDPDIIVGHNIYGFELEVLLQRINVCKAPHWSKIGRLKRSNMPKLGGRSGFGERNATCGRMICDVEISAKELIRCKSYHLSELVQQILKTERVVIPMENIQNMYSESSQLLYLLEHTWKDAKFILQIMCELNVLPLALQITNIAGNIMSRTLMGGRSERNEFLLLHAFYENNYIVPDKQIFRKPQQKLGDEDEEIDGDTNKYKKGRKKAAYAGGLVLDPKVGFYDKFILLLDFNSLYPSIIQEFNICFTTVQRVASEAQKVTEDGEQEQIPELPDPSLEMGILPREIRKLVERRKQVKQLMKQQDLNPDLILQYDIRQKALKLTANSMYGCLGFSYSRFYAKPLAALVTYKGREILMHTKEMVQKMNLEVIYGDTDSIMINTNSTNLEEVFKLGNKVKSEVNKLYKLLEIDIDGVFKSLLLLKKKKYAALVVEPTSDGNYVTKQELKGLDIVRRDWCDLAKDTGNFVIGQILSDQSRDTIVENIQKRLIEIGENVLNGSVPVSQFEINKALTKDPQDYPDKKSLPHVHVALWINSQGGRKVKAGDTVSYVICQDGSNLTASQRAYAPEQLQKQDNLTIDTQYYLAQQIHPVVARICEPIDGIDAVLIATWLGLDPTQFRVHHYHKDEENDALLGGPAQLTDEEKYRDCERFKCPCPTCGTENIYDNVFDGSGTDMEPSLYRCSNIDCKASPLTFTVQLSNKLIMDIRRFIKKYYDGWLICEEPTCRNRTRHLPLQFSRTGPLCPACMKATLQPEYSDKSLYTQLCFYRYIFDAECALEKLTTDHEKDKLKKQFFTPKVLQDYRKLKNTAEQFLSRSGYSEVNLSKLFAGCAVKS
# Procedure, shortened: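 Cellular polymerase taken from crude HSV1-infected HeLa extract, assayed without (NH4)2SO4. Inhibitor came as 20 µL of a 3-h, 37 °C enzymatic phosphorylation mixture, in 50 mM Tris pH 8 with 5 mM MgCl2, activated salmon sperm DNA and 0.05 mM each dNTP ([3H]dTTP). Incubation 1 h at 37 °C, then TCA-insoluble radioactivity counted.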
# MRC5 [6] = assay: Compound was tested for 50% inhibition of HSV-1 induced cytopathic effect in MRC-5 cells; conditions: Homo sapiens, read-out: ED50 (the source's name)
inhibition [5],Structure (SMILES),Phosphorylation (Human alphaherpesvirus 1 [2]),Inhibition (Human alphaherpesvirus 1 [4]),also measured
,Nc1nc(O)c2ncn(COCC(O)CF)c2n1 (centres undefined),4%,,EC50 (MRC5 [1]): > 100 µg/mL
,Nc1nc(O)c2ncn(COCC(O)CO)c2n1 (centres undefined) [listing 1 of 2 here],59%,36%,EC50 (MRC5 [3]): 3 µg/mL
37%,Nc1nc2c(ncn2COCCO)c(=O)[nH]1 [ACYCLOVIR],,86%,
10%,"Nc1nc(O)c2ncn(COCC(O)CO)c2n1 (single isomer, unassigned; form 1) [listing 1 of 2 here]",,,
,"Nc1nc(O)c2ncn(COCC(O)CO)c2n1 (single isomer, unassigned; form 2)",,14%,
,Nc1nc(O)c2ncn(COCCCO)c2n1,88%,,EC50 (MRC5 [6]): 50 µg/mL
,CC(O)COCn1cnc2c(O)nc(N)nc21 (centres undefined),5%,,EC50 (MRC5 [6]): 100 µg/mL
,Nc1nc(O)c2ncn(COCC(F)CO)c2n1 (centres undefined),42%,,EC50 (MRC5 [6]): 25 µg/mL
17%,Nc1nc2c(ncn2COC(CO)CO)c(=O)[nH]1 [GANCICLOVIR],,60%,
,"Nc1nc(O)c2ncn(COCC(O)CO)c2n1 (single isomer, unassigned; form 1) [listing 2 of 2 here]",,54%,
6%,Nc1nc(O)c2ncn(COCC(O)CO)c2n1 (centres undefined) [listing 2 of 2 here],,,
